From ChEMBL document CHEMBL1133492, “Design, synthesis, and biological evaluation of fluoronitrophenyl substituted folate analogues as potential inhibitors of GAR transformylase and AICAR transformylase” (Bioorg Med Chem Lett, 2000)
The source made the active and inactive calls. The calls are words filed in the database; no cut-off is given here.

Tests used:
[1] = molecular target: T1, Trifunctional purine biosynthetic protein adenosine-3 (Homo sapiens) (UniProt P22102); experiment: In vitro inhibitory activity against Glycinamide ribonucleotide transformylase (GAR Tfase) after 6 hr at 250 uM; assay type: functional
T1 sequence (whole entry): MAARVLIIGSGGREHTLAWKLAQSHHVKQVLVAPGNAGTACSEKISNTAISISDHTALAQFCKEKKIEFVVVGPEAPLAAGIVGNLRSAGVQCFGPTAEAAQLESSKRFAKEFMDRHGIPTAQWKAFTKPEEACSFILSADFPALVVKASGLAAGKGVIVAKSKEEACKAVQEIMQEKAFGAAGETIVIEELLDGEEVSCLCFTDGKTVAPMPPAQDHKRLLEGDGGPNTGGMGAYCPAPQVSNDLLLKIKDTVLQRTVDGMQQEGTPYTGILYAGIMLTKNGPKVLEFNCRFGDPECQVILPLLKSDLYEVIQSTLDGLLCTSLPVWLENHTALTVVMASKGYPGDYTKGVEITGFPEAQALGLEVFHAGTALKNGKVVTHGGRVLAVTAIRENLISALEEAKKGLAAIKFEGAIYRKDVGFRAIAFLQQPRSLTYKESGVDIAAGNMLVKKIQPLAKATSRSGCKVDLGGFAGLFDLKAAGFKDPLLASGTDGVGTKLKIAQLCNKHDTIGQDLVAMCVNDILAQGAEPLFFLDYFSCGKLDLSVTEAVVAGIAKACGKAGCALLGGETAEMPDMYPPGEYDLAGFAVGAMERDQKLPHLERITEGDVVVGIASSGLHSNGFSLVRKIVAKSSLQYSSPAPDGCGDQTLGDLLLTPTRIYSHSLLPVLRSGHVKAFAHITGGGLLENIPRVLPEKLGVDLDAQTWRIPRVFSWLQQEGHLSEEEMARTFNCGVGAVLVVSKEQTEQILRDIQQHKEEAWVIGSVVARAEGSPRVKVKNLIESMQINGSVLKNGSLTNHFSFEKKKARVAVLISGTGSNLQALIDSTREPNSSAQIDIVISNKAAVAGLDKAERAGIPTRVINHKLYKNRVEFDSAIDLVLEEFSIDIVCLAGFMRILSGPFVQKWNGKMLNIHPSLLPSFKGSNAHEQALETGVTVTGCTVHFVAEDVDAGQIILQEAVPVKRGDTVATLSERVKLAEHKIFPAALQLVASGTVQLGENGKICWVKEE

[2] = molecular target: T1, Trifunctional purine biosynthetic protein adenosine-3 (Homo sapiens); experiment: In vitro inhibitory activity against Glycinamide ribonucleotide transformylase (GAR Tfase) after 30 min at 250 uM; Not active
CCRF-CEM [3] = experiment: Cytotoxicity in the absence of hypoxanthine and presence of thymidine against CCRF-CEM cell line; assay type: functional, cell-based; settings: Homo sapiens
Method in brief: (§1)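 CCRF-CEM cells were grown in purine- and pyrimidine-free medium, with thymidine and/or hypoxanthine added or omitted as each line specifies. The cytotoxic potency was reported as an IC50 (µM).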

CCRF-CEM [4] = experiment: Cytotoxicity in the absence of thymidine and hypoxanthine against CCRF-CEM cell line; assay type: functional, cell-based; settings: Homo sapiens; method in brief: as §1
CCRF-CEM [5] = experiment: Cytotoxicity in the absence of thymidine and presence of hypoxanthine against CCRF-CEM cell line; assay type: functional, cell-based; settings: Homo sapiens; method in brief: as §1
CCRF-CEM [6] = experiment: Cytotoxicity in the presence of thymidine and hypoxanthine against CCRF-CEM cell line; assay type: functional, cell-based; settings: Homo sapiens; method in brief: as §1
[7] = molecular target: T1, Trifunctional purine biosynthetic protein adenosine-3 (Homo sapiens); experiment: In vitro inhibitory activity against Glycinamide ribonucleotide transformylase (GAR Tfase) after 3 min at 250 uM; Not active
[8] = molecular target: Bifunctional purine biosynthesis protein ATIC (Homo sapiens, UniProt P31939); experiment: In vitro inhibitory activity against Aminoimidazole carboxamide ribonucleotide transformylase after 12 hr at 250 uM; Not active
Sequence of Bifunctional purine biosynthesis protein ATIC (P31939 whole entry, looked up): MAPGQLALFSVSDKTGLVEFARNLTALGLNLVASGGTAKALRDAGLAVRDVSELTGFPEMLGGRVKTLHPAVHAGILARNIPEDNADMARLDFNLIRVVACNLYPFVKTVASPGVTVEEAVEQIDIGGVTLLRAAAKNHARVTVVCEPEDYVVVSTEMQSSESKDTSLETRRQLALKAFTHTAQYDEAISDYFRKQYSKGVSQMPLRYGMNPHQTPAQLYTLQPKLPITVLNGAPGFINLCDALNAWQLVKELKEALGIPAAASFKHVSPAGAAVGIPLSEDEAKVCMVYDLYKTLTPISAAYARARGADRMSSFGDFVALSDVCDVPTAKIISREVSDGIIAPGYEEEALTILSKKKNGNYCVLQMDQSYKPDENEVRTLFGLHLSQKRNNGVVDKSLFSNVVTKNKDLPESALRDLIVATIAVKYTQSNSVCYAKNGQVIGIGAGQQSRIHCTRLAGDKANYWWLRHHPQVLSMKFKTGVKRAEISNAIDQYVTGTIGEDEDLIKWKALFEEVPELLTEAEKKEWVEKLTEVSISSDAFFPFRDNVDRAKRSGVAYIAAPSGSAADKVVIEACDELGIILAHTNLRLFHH

Q: How did the inhibition [1] turn out when Nc1nc(N)c(CCCNc2ccc([N+](=O)[O-])c(F)c2F)c(O)n1 was run?
A: The inhibition was 59%.

Q: And the inhibition [2]?
A: The inhibition was “inactive”.

Q: And the IC50 (CCRF-CEM [3])?
A: Its IC50 is 68 µM.

Q: What about the IC50 (CCRF-CEM [4]) of the same compound?
A: The IC50 was 76 µM.

Q: What about the IC50 (CCRF-CEM [5]) of the same compound?
A: Its IC50 is 76 µM.

Q: What about the IC50 (CCRF-CEM [6]) of the same compound?
A: The IC50 was 73 µM.

Q: What about the inhibition [7] of the same compound?
A: The inhibition was “inactive”.

Q: And the inhibition [8]?
A: The inhibition was “inactive”.
